Published values pooled from the literature.
Lines come from different studies, so protocols differ. pIC50: −log10 of the molar value. Values after ≈ are worked out from the molar mass of the structure shown.

C[C@@H](O)[C@H]1C(=O)N2C(C(=O)O)=C(SCCN=CN)C[C@H]12 — MIC (Enterococcus faecalis; microbial growth; VRE; drug-resistant strain): < 1 µg/mL
C#Cc1cccc(O)c1C=NNC(=O)c1ccc(Br)cc1 — MIC80 (Aspergillus fumigatus; microbial growth; 48 h, pH 6.5): > 32 µg/mL
COC(=O)C1=C(C)NC(C)=C(C(=O)OC(C)(C)CN(C)CCC(c2ccccc2)c2ccccc2)C1c1cccc([N+](=O)[O-])c1 (stereo not drawn) — MIC (Aspergillus fumigatus; microbial growth, broth dilution; 48 h): > 250 µM
C=C(CN(C(=O)c1c(C(F)F)nn(C)c1F)C1CC1)c1ccc(Cl)cc1Cl — EC50 (Ustilaginoidea virens; microbial growth; 12 h): 0.0232 µg/mL (≈ 0.0555 µM)
COc1ccc(C=NNC(=S)N[N+](=O)[O-])cc1OC — pIC50 (Leishmania major; parasite growth, MTT; 72 h, promastigote): 2.92
C#Cc1ccc(C=NNC(=O)c2ccc(Br)c(Br)c2)c(O)c1 — MIC80 (Aspergillus fumigatus; microbial growth; 48 h, pH 6.5): > 16 µg/mL
O=[N+]([O-])NC(=S)NN=Cc1ccc(Br)cc1 — pIC50 (Leishmania major; parasite growth; J774.A1; 72 h, intracellular, amastigote): 3.37
C#Cc1ccc(C=NNC(=O)c2cc(Br)cc(Br)c2O)c(O)c1 — MIC80 (Aspergillus fumigatus; microbial growth; 48 h, pH 6.5): > 16 µg/mL
O=C(O)c1cn(C2CC2)c2cc(N3CCNCC3)c(F)cc2c1=O — MIC (Enterococcus faecalis; microbial growth; VRE; drug-resistant strain): < 1 µg/mL
